This excerpt belongs to a sample that is enriched for hits.
VLA-4 inh: inhibition in human VLA-4 binding assay, primary screen, VLA-4 allosteric modulator project, MLPCN library, flow cytometry, VLA-4 expressing cells; Integrin alpha-4 (Homo sapiens), P13612; ligand binding flow cytometry; inhibition, % (about 7 µM as worked out from the volumes in the protocol); 330,000 tested, 0.2% active; AID 2557, 2010; in the data active = inhibition above about 50%
CHOP inh: inhibitors of CHOP promoter induction, primary screen, cell-based, unfolded protein response, luciferase reporter. 220,000 tested, 3.8% active. AID 2732, 2010. inhibition, % at 10 µM. CHO-K1 CHOP-promoter luciferase, tunicamycin-induced, 15-18 h;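 active = compounds that reduced the stress-induced luciferase reporter signal by more than about 70% of percent inhibition, limit read from the data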;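 also: 0% = tunicamycin plus vehicle and 100% = wells without tunicamycin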
XBP1 UPR activ: activators of adaptive XBP1 UPR arm, primary screen, cell-based, CHO-XBP1 luciferase reporter, luminescence, uHTS; IRE1-XBP1 UPR activation; percent of tunicamycin response, DMSO as zero; activation, % at 20 µM; 330,000 tested, 0.33% active; AID 463104, 2010;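 active = versus positive control, 20 µM dose yields 30% or more activation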;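 also: 100% = tunicamycin at 10 µg/mL and 0% = DMSO only wells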
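assay system = CHO-XBP1 luciferase reporter cells | amount = 1000 cells/well | buffer or medium = F12 plus 10% FBS | compound dosing = single point, 20 µM final compound, 1% DMSO | incubation = 16-18 h cell attachment at 37 °C, then 6 h compound exposure | detection = Steady-Glo luminescence read | controls = tunicamycin 10 µg/mL and vehicle-only wells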
UPR CHOP act: activators of apoptotic CHOP UPR arm, primary screen, cell-based, CHO-CHOP luciferase reporter, luminescence, uHTS; 330,000 tested, 0.34% active; activation, % at 10 µM; UPR activation; percent of tunicamycin response over DMSO baseline; AID 449763, 2010;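 active = at 10 µM dose, activation of 40% or more, normalized to positive control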;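 also: 100% = tunicamycin at 10 µg/mL and 0% = DMSO alone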
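Evaluation: % reporter activation, DMSO baseline versus tunicamycin full activation; System: CHO-CHOP luciferase reporter cell line; Input: 500 cells/well; Incubation: 6 h compound treatment, 37 °C; Measured by: Steady-Glo luciferase luminescence; Dosing: one dose, 10 µM in 0.5% DMSO; Buffer or medium: F12 medium, 10% FBS; Benchmarks: positive tunicamycin 10 µg/mL, negative DMSO alone.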
B2AR ag: beta2AR agonists driving receptor internalization, primary screen, cell-based, FAP fluorogen, flow cytometry; Beta-2 adrenergic receptor (Homo sapiens), P07550; Am2.2-beta2AR cells; response, % (no concentration beside the values); 340,000 tested, 0.43% active; AID 504454, 2011;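 active = response above a set limit, near 3 SD of response in nonfluorescent compounds, cut at about 42% in these data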
Target sequence (P07550 whole entry, looked up): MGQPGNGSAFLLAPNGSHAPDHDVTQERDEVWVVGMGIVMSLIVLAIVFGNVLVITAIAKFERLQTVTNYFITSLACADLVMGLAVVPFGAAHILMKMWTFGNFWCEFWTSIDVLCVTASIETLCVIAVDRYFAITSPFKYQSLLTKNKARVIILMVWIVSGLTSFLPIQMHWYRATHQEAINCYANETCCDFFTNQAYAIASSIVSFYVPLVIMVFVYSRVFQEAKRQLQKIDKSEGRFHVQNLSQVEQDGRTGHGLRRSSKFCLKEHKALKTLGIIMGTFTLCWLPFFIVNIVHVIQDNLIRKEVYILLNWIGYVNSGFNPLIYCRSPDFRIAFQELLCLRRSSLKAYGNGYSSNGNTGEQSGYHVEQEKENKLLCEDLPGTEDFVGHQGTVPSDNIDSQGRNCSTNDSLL
CHOP inh conf: retest of CHOP induction inhibitors, confirmation, cell-based | shares compounds with CHOP inh | CHO-CHOP promoter luciferase reporter, tunicamycin-induced, luminescence | inhibition, % at 10 µM | 2,100 tested, 45% active | AID 504437, 2011;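 active = mean of three repeat readings of reporter signal inhibition above a set limit, cut at about 70% in these data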;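 also: 0% = tunicamycin plus vehicle and 100% = wells lacking tunicamycin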
Active calls of the source: *; x = no result given.

SMILES	VLA-4 inh	CHOP inh	XBP1 UPR activ	UPR CHOP act	B2AR ag	CHOP inh conf
Cc1c(C(=O)NCCSCc2ccccc2Cl)cccc1[N+](=O)[O-]	1.0	16.5	1.3	-0.1	-10.1	x
O=S(=O)(NCC(Nc1ccc(Cl)cc1)c1ccccc1)c1ccc(Cl)cc1 (stereo not drawn)	9.1	107.9*	1.9	-0.7	21.6	112.1*
Nc1cc(-c2ccc(Cl)cc2)nn1S(=O)(=O)c1ccc(Cl)cc1	30.5	108.4*	-1.4	0.6	5.1	7.3
O=C(CSCc1c(Cl)cccc1Cl)Nc1nccs1	-4.4	12.3	3.0	2.2	-6.6	x
COc1cc(C(=O)ON=C2C(C)=CC(=O)C=C2C)cc(OC)c1OC	-9.2	110.1*	-2.7	25.4	-1.3	-112.2
CC(C)CC(=O)NC(c1ccccc1)c1c(O)ccc2ccccc12 (stereo not drawn)	-9.8	x	-5.5	0.8	4.3	x
CC(=NNC(=S)Nc1ccccc1Cl)c1ccccn1	x	x	x	x	3.4	x
O=C(NNc1ccccc1[N+](=O)[O-])Nc1ccc(Cl)c(Cl)c1	9.8	101.3*	-1.0	2.3	-2.2	71.2*
COc1ccc(OCC(=O)Nc2ccc3c(c2)nc(CCN2CCCC2)n3C)cc1	5.5	x	-4.3	1.2	8.5	x
CCC1CCCCN1C(=O)COC(=O)CN(C)S(=O)(=O)c1ccc(NC(C)=O)cc1 (stereo not drawn)	1.5	x	-1.4	0.7	24.1	x
COc1cc(/C=C2/C(=O)c3cccc([N+](=O)[O-])c3C2=O)c(Br)cc1O	15.1	107.3*	x	x	23.6	4.0
CCc1ccc(OCc2n[nH]c(=S)n2C(C)CCCC(C)C)cc1 (stereo not drawn)	7.1	104.5*	-1.8	0.4	4.8	112.7*
COc1ccc(N2C(=O)c3ccc(C(=O)OC(C)C)cc3C2=O)cc1	2.0	2.8	-0.7	1.8	3.3	x
Cc1cc(C)n(-c2nc3ccccc3nc2N2CCCCCC2)n1	2.1	96.1*	0.0	-1.2	11.5	36.1
FC(F)(F)c1ccc(/C=N/NC(=S)NC2CCCCC2)cc1	5.0	106.0*	-0.9	-1.3	0.4	107.9*
CCOC(=O)c1ccc2c(c1)nc(SC/C(O)=C(\C#N)c1nc3ccccc3[nH]1)n2CC	-26.6	98.8*	1.5	1.1	-9.4	46.5
O=c1[nH]cnc2scc(-c3ccc(-c4ccccc4)cc3)c12	-8.9	96.2*	x	x	2.3	-3.2
Cc1cc(C)nc(-n2cc(C(=O)c3cc(F)ccc3O)cn2)n1	-9.3	97.0*	0.1	-0.5	-0.8	26.8
O=[N+]([O-])c1ccc2c(OCc3nnc(-c4ccccc4Br)o3)ncnc2c1	-3.0	-1.3	0.2	0.4	-9.2	x
Cc1sc2ncnc(N3CCCCC3C)c2c1C (stereo not drawn)	-5.9	98.7*	0.4	2.2	-6.3	70.3*
Cc1ccc(-c2ccc(/C=C3/NC(=O)NC3=O)o2)cc1[N+](=O)[O-]	x	98.0*	x	x	0.4	-18.4
CCN1C(=O)[C@@H]2[C@H](C1=O)[C@@H]1C(=O)Nc3ccccc3C(=O)N1[C@@H]2c1ccc(Br)cc1	4.9	x	-1.1	-3.1	0.3	x
O=C(NC(c1ccccc1)c1c(O)ccc2ccccc12)c1ccccc1Cl (stereo not drawn)	17.6	106.8*	-2.0	0.4	7.1	125.4*
OCCNc1nc(Nc2cc(Cl)ccc2OC2CCCC2)nc(N2CCCC2)n1	12.2	x	2.3	1.1	11.4	x
O=C(Nc1cccc(-c2nc3ncccc3o2)c1)c1ccc2c(c1)OCO2	x	x	x	x	-6.4	x
COc1cc(/C=C(\C#N)C(N)=O)ccc1OS(=O)(=O)c1ccc(C)cc1	5.1	-34.3	-0.1	1.3	6.0	x
O=C(CSc1ccc2nnc(-c3cccc(F)c3)n2n1)N1CCCc2ccccc21	3.8	105.0*	1.3	0.4	-12.5	33.0

Screening results deposited in PubChem by several laboratories.
